{"source": "ChEMBL document CHEMBL4184319", "about": "“Fluorescent-Labeled Selective Adenosine A2B Receptor Antagonist Enables Competition Binding Assay by Flow Cytometry” (J Med Chem, 2018)", "molecular_target": "T1, Adenosine receptor A2b (Homo sapiens) (UniProt P29275)", "T1 sequence (whole entry)": "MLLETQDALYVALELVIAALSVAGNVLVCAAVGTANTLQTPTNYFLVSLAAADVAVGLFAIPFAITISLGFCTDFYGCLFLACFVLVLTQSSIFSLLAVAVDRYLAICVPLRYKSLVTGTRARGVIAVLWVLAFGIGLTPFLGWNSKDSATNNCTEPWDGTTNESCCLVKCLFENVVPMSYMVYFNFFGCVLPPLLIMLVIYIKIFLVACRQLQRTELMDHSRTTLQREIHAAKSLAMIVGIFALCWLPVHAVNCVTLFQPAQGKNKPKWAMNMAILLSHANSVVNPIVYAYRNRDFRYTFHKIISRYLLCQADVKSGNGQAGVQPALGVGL", "assay": "Binding affinity to recombinant human adenosine A2B receptor expressed in CHO cell membranes at 100 nM after 15 mins in presence of PSB-603 by confocal microscopic method", "type": "cell-based", "procedure,_shortened": "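Live CHO cells stably expressing human A2BAR (or wild-type CHO as control) grown on chambered coverslips to about 80 % confluency. Incubated with fluorescent ligand (100 nM) for 15 min at 37°C, alone or after 30 min pre-incubation with PSB-603 (100 nM) or DPCPX (1 µM). Confocal laser scanning imaging with identical settings across conditions. Three similar experiments.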", "note": "Activity calls are given as the source filed them. The rule behind the calls is not given here."}
{"smiles": "CCCn1c(=O)[nH]c2nc(-c3ccc(OCC(=O)NCCC4=C5C(C)=CC(C)=[N+]5[B-](F)(F)n5c(C)cc(C)c54)cc3)[nH]c2c1=O", "values": [{"measurement": "Activity", "value": "inactive"}]}
